Broadly, the IC50 is the point on the concentration scale where inhibition reaches its midpoint.

Each structure is given as a SMILES string. Where a chain is given by its changes, count along the chain named.

Consider one molecule from PMC9521027 (ACS Omega, 2022).

Assay [1] deals with T1, URAT1 K393R mutant (Homo sapiens, UniProt Q96S37, K393R).
T1 sequence (Q96S37 1-553 K393R): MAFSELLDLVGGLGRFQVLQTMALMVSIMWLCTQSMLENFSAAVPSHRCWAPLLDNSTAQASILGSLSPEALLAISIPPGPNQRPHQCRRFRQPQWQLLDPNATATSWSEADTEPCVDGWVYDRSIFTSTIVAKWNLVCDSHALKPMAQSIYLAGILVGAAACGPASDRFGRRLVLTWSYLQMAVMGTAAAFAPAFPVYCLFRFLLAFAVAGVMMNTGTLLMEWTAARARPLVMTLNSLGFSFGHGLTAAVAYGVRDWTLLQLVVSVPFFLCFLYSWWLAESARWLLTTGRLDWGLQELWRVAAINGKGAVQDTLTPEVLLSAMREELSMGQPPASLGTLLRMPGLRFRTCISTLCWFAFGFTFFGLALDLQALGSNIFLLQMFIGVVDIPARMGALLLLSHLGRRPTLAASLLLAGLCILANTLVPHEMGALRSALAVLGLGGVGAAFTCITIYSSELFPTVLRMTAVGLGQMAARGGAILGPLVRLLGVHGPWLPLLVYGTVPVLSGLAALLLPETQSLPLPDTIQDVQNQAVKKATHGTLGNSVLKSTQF
In words: 14C-uric acid binding assay with membrane protein. Particulars: 2.5 μg membrane protein, 25 μM 14C-uric acid, 30 min.

The target of assay [2] is T2, URAT1 K393E mutant (Homo sapiens, UniProt Q96S37, K393E).
T2 sequence (Q96S37 1-553 K393E): T1 sequence (Q96S37 1-553 K393R) with R393E
In words: 14C-uric acid uptake assay in transfected HEK293 cells. The note with it: K393E, HEK293 cells. In kind it is cell-based.

The target in assay [3] is T3, URAT1 K393H mutant (Homo sapiens, UniProt Q96S37, K393H).
T3 sequence (Q96S37 1-553 K393H): T1 sequence (Q96S37 1-553 K393R) with R393H
Described as above. In kind it is cell-based. Particulars: K393H, HEK293 cells.

Assay [4] concerns the target T2, URAT1 K393E mutant. In words: 14C-uric acid binding assay with membrane protein. The note with it: 2.5 μg membrane protein, 25 μM 14C-uric acid, 30 min. Put shortly:
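Membranes came from HEK293 cells transiently transfected (Lipofectamine 3000) with sequence-confirmed site-directed K393 mutant hURAT1 plasmids; control membranes came from cells transfected with pECFP empty vector. Cells were harvested in ice-cold 25 mM HEPES pH 7.3 with 125 mM sodium gluconate, and membranes were extracted with a kit. Protein was incubated at room temperature, then rapid-filtered, washed with ice-cold DPBS, dissolved in 0.1 M NaOH and scintillation-counted. n = 3, mean ± SD.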

Assay [5] addresses T1, URAT1 K393R mutant. In words: 14C-uric acid uptake assay in transfected HEK293 cells. The note with it: K393R, HEK293 cells. In kind it is cell-based.
The target in a further assay is T4, URAT1 WT (Homo sapiens, UniProt Q96S37).
T4 sequence (Q96S37 1-553): T1 sequence (Q96S37 1-553 K393R) with R393K
In words: Competitive inhibition test of unlabeled uric acid on 14C-uric acid uptake. In kind it is cell-based.

Assay [6] addresses T3, URAT1 K393H mutant. The assay is described as above. In kind it is cell-based.
Assay [7] deals with T3, URAT1 K393H mutant. As to the kind of experiment: 14C-uric acid binding assay with membrane protein. The note with it: 2.5 μg membrane protein, 25 μM 14C-uric acid, 30 min.

Regarding `O=c1[nH]c(=O)c2[nH]c(=O)[nH]c2[nH]1` [uric acid], the “14C-uric acid binding capacity compared with WT” value on URAT1 K393R mutant [1] and on URAT1 K393H mutant [7] was “similar” throughout. Also, on URAT1 K393E mutant [2], the “14C-urate transport capacity lost compared with WT” value is reported as 70–80%. For the same molecule, the “14C-uric acid transport capacity compared with WT” value at URAT1 K393H mutant [3] is recorded as “slightly reduced”. Further, the “14C-uric acid binding compared with WT” value at URAT1 K393E mutant [4] is listed as “significant loss”. Also, the “14C-uric acid transport compared with WT” value on URAT1 K393R mutant [5] is reported as “no reduction”. Further, the half-maximal inhibitory concentration (IC50) amounted to 115 ± 6.36 µM at URAT1 WT and 121 ± 5.98 µM at URAT1 K393H mutant [6].
